Data from ChEMBL document CHEMBL4196090, “Design, synthesis and biological evaluation of piperazinyl-β-carbolinederivatives as anti-leishmanial agents” (Eur J Med Chem, 2018).

Tests used:
[1] = Selectivity index, ratio of CC50 for human HeLa cells to EC50 for Leishmania donovani LdBOB axenic amastigotes; assay type: toxicity; conditions: read-out: Ratio CC50/EC50
How it was run: (§1)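 Selectivity index computed as CC50 (HeLa, Alamar blue) divided by EC50 for the respective parasite stage.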

[2] = Selectivity index, ratio of CC50 for human HeLa cells to EC50 for Leishmania infantum JPCM5 MCAN/ES/98/LLM-87 promastigotes; assay type: toxicity; conditions: read-out: Ratio CC50/EC50; how it was run: as §1
Leishmania infantum [3] = test: Antileishmanial activity against Leishmania infantum JPCM5 MCAN/ES/98/LLM-87 promastigotes after 72 hrs by alamar blue assay; assay type: functional, organism-based; conditions: MCAN/ES/98/LLM-87, 72 h
How it was run: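 L. infantum JPCM5 promastigotes grown at 26 °C in HOMEM. Exposed to serial compound dilutions for 72 h, then Alamar blue read-out to give EC50.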

Leishmania infantum [4] = test: Antileishmanial activity against Leishmania infantum JPCM5 MCAN/ES/98/LLM-87 axenic amastigotes after 72 hrs by alamar blue assay; assay type: functional, organism-based; conditions: MCAN/ES/98/LLM-87, 72 h
How it was run: (§2)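 Axenic amastigotes (L. donovani LdBOB; L. infantum clone JPCM5, grown at 26 °C in HOMEM) incubated 72 h with compounds. Viability read by Alamar blue; EC50 determined.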

Leishmania donovani [5] = test: Antileishmanial activity against Leishmania donovani LdBOB axenic amastigotes after 72 hrs by alamar blue assay; assay type: functional, organism-based; how it was run: as §2
Leishmania donovani [6] = test: Antileishmanial activity against Leishmania donovani LdBOB amastigotes infected in human THP1 cells after 72 hrs by Giemsa staining based microscopic method; assay type: functional, organism-based; conditions: THP-1, 72 h
How it was run: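 THP-1 cells, kept in MEM plus 10% FBS, plated at 20,000/well with 10 nM PMA, 37 °C, 5% CO2, 75 h. Washed in PBS with 1 mM CaCl2, 0.5 mM MgCl2, 0.1% BSA. Infected with axenic LdBOB amastigotes at MOI 5 for 18 h, washed, serial compound dilutions for 72 h. Methanol fixation, Giemsa stain, ~200 macrophages/well counted. % infection vs untreated control (100%) gives EC50.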

Leishmania donovani [7] = test: Antileishmanial activity against Leishmania donovani promastigotes after 72 hrs by alamar blue assay; assay type: functional, organism-based
How it was run: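 L. donovani promastigotes grown at 26 °C in M199 plus 10% heat-inactivated FCS. Exposed to serial compound dilutions for 72 h, then Alamar blue read-out to give EC50.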

[8] = Selectivity index, ratio of CC50 for human HeLa cells to EC50 for Leishmania donovani LdBOB amastigotes infected in human THP1 cells; assay type: toxicity, cell-based; conditions: read-out: Ratio CC50/EC50; how it was run: as §1
[9] = Cytotoxicity against human HeLa cells after 65 hrs by alamar blue assay; assay type: cell-based
How it was run: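 HeLa cells first screened at 500 µM. Active compounds then tested for CC50: cells seeded at 2 × 10^4/well, exposed to compound 65 h, then Alamar Blue added for a further 5 h.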

Leishmania infantum [10] = test: Selectivity ratio of EC50 for antileishmanial activity against Leishmania infantum JPCM5 MCAN/ES/98/LLM-87 promastigotes to EC50 for antileishmanial activity against Leishmania infantum JPCM5 MCAN/ES/98/LLM-87 amastigotes; assay type: functional
[11] = Selectivity index, ratio of CC50 for human HeLa cells to EC50 for Leishmania donovani promastigotes; assay type: toxicity; conditions: read-out: Ratio CC50/EC50; how it was run: as §1
[12] = Selectivity index, ratio of CC50 for human HeLa cells to EC50 for Leishmania infantum JPCM5 MCAN/ES/98/LLM-87 axenic amastigotes; assay type: toxicity; conditions: read-out: Ratio CC50/EC50; how it was run: as §1
Leishmania infantum [13] = test: Potency index, ratio of miltefosine EC50 to compound EC50 for antileishmanial activity against Leishmania infantum JPCM5 MCAN/ES/98/LLM-87 promastigotes; assay type: functional
Leishmania infantum [14] = test: Potency index, ratio of pentamidine EC50 to compound EC50 for antileishmanial activity against Leishmania infantum JPCM5 MCAN/ES/98/LLM-87 promastigotes; assay type: functional

Row | Structure (SMILES) | selectivity ratio [1] | selectivity ratio [2] | EC50 (Leishmania infantum [3]) [µM] | EC50 (Leishmania infantum [4]) [µM] | EC50 (Leishmania donovani [5]) [µM] | EC50 (Leishmania donovani [6]) [µM] | EC50 (Leishmania donovani [7]) [µM] | selectivity ratio [8] | CC50 at 65 h [9] [µM] | Ratio EC50 (Leishmania infantum [10]) | selectivity ratio [11] | selectivity ratio [12] | Ratio EC50 (Leishmania infantum [13]) | Ratio EC50 (Leishmania infantum [14])
1 | COc1ccc(N2CCN(C(=O)c3cc4c([nH]c5ccccc54)c(-c4ccccc4)n3)CC2)cc1 | > 179 | > 55.1 | 9.07 | 5.2 | 2.8 | 9.2 | 6.32 | > 54.4 | > 500 | 2 - 5 | > 79.1 | > 96.2 | – | –
2 | Cc1ccccc1N1CCN(C(=O)c2cc3c([nH]c4ccccc43)c(-c3ccccc3)n2)CC1 | > 83.3 | > 13.8 | 36.2 | – | 6 | 9.6 | 12.6 | > 52.1 | > 500 | – | > 39.7 | – | – | –
3 | O=C(c1cc2c([nH]c3ccccc32)c(-c2ccccc2)n1)N1CCN(c2ccc([N+](=O)[O-])cc2)CC1 | > 42.4 | > 25.5 | 19.8 | 24.8 | 11.8 | 21.5 | 12.8 | > 23.3 | > 500 | – | > 39.1 | > 20.2 | – | –
4 | O=C(c1cc2c([nH]c3ccccc32)c(-c2ccccc2)n1)N1CCN(c2cccc(Cl)c2Cl)CC1 | > 87.7 | > 46.7 | 10.7 | 2.9 | 5.7 | 6.4 | 6.95 | > 78.1 | > 500 | 2 - 5 | > 71.9 | > 172 | – | –
5 | O=C(c1cc2c([nH]c3ccccc32)c(-c2ccccc2)n1)N1CCN(Cc2ccccc2)CC1 | 2.3 | 1.2 | 24.3 | – | 12.6 | 8.8 | 16.4 | 3.3 | 28.9 | – | 1.8 | – | – | –
6 | COc1cccc(N2CCN(C(=O)c3cc4c([nH]c5ccccc54)c(-c4ccccc4)n3)CC2)c1 | 108 | 71 | 2.89 | 2.8 | 1.9 | 6.9 | 4.85 | 29.7 | 205 | 2 - 5 | 42.3 | 73.3 | 4 | 4
7 | O=C(c1cc2c([nH]c3ccccc32)c(-c2ccccc2)n1)N1CCN(c2ccccc2F)CC1 | > 179 | > 33.6 | 14.9 | 9.4 | 2.8 | 4 | 3.47 | > 125 | > 500 | – | > 144 | > 53.2 | – | –
8 | Cc1ccc(N2CCN(C(=O)c3cc4c([nH]c5ccccc54)c(-c4ccccc4)n3)CC2)cc1 | > 152 | > 51.9 | 9.63 | 6.2 | 3.3 | 5.7 | 4.91 | > 87.7 | > 500 | 2 - 5 | > 102 | > 80.6 | – | –
9 | O=C(c1cc2c([nH]c3ccccc32)c(-c2ccccc2)n1)N1CCN(c2ccncc2)CC1 | – | 1.2 | 66.7 | – | – | – | 68.5 | – | 78.7 | – | 1.2 | – | – | –
10 | O=C(c1cc2c([nH]c3ccccc32)c(-c2ccccc2)n1)N1CCN(c2ccccn2)CC1 | > 98 | > 14.7 | 34 | – | 5.1 | 11.9 | 7.5 | > 42 | > 500 | – | > 66.7 | – | – | –
11 | O=C(c1cc2c([nH]c3ccccc32)c(-c2ccccc2)n1)N1CCN(c2ccc(Cl)cc2)CC1 | – | > 15.2 | 33 | – | – | – | 38.6 | – | > 500 | – | > 12.9 | – | – | –
12 | COc1ccccc1N1CCN(C(=O)c2cc3c([nH]c4ccccc43)c(-c3ccccc3)n2)CC1 | 89 | 61.1 | 3.35 | 4.9 | 2.3 | 8 | 3.49 | 25.6 | 205 | 2 - 5 | 58.7 | 41.8 | 4 | 4
13 | O=C(c1cc2c([nH]c3ccccc32)c(-c2ccccc2)n1)N1CCN(c2ccccc2)CC1 | 3 | 3 | 12.5 | 4.5 | 12.5 | 7.3 | 16.3 | 5.2 | 38.1 | – | 2.3 | 8.5 | – | –
14 | O=C(c1cc2c([nH]c3ccccc32)c(-c2ccccc2)n1)N1CCN(c2ccc(F)cc2)CC1 | > 39.7 | > 35.5 | 14.1 | 11.3 | 12.6 | 22.3 | 17.5 | > 22.4 | > 500 | – | > 28.6 | > 44.2 | – | –
15 | O=C(c1cc2c([nH]c3ccccc32)c(-c2ccccc2)n1)N1CCN(c2ccccc2Cl)CC1 | > 86.2 | > 31.8 | 15.7 | 12.2 | 5.8 | 8.5 | 6.98 | > 58.8 | > 500 | – | > 71.6 | > 41 | – | –
16 | O=C(c1cc2c([nH]c3ccccc32)c(-c2ccccc2)n1)N1CCN(c2cccc(Cl)c2)CC1 | 1.8 | 1.2 | 15.9 | 3.3 | 10.2 | 6.8 | 13.2 | 2.7 | 18.4 | – | 1.4 | 5.6 | – | –
17 | CCCCCCCCCCCCCCCCOP(=O)([O-])OCC[N+](C)(C)C [MILTEFOSINE] | – | – | 12.6 | 4.8 | 2.8 | 6.4 | 3.12 | – | – | – | – | – | – | –
18 | N=C(N)c1ccc(OCCCCCOc2ccc(C(=N)N)cc2)cc1 [PENTAMIDINE] | – | – | 8.31 | 2.7 | 1.6 | 23.7 | 6.4 | – | – | – | – | – | – | –
